The text below walks through data of ChEMBL document CHEMBL2062518, “Total synthesis and biological evaluation of transvalencin Z” (J Nat Prod, 2012).

The subject of the test is Mycobacterium tuberculosis variant bovis BCG. Briefly: Antimicrobial activity against Mycobacterium bovis BCG TMC1011 Pasteur ATCC 35734 after 24 to 48 hrs. The class given is functional. Put shortly: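 Streaked from frozen glycerol stock onto nutrient agar (1.5% agar), 37 °C, 24 h. Single colonies were grown in nutrient broth to OD600 1.0 and diluted to OD600 0.003. Cells were exposed to compound at varying concentrations from DMSO stocks (1% DMSO). Growth was read at 600 nm at 24 and 48 h, with 690 nm background subtracted and normalised to DMSO controls.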
In general, MIC99 refers to an inhibitory concentration at the 99% level, which refers to growth in some studies and to a panel of isolates in others. Read a high MIC99 as lower susceptibility. `O=CNCCCC[C@@H](NC(=O)[C@H]1COC(c2ccccc2O)=N1)C(=O)O` showed an MIC99 of over 100 µM. To `O=CNCCCC[C@@H](NC(=O)[C@@H]1COC(c2ccccc2O)=N1)C(=O)O` belongs over 100 µM. In turn, `O=CNCCCC[C@H](NC(=O)[C@H]1COC(c2ccccc2O)=N1)C(=O)O` gave an MIC99 of over 100 µM. To `O=CNCCCC[C@H](NC(=O)[C@@H]1COC(c2ccccc2O)=N1)C(=O)O` belongs over 100 µM.
